Rows were chosen to be rich in hits. Some 2% of all compounds tested hit in one or more screens of this group.
TRPML3 agonist: human mucolipin-3 channel agonism; Q8TDD5; HEK293 TRPML3-YFP, Fluo-8 calcium fluorescence; 100% = the carbachol control signal; activation, % at 3 µM; actives 0.29% (n = 220,000);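 active = activation above its plate's cutoff, the mean activation of the plate's test wells plus 3 SD, cut at about 12% in these data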;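 also: 0% = DMSO only wells and 100% = carbachol wells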
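system = HEK293 cells stably carrying human TRPML3-YFP | doses = one concentration, 3 µM nominal, 0.3% DMSO | timing = dye loading 1 h 37 °C then 30 min ambient, 125 s read | detection = Fluo-8 calcium dye fluorescence, ex 470-495, em 515-575 nm | benchmarks = high control carbachol 87 µM, low control DMSO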
CRFBP-R2 block: antagonists of CRF-binding protein/CRF-R2 receptor complex | actives 0.59% (n = 350,000) | HEK293 CRF-R2/CRF-BP, CRF-induced calcium fluorescence | AID 588475 | inhibition, % at 11.8 µM;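 active = inhibition of the ligand-induced calcium signal above about 50% at the single tested concentration, limit read from the data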
GPR7 antagonist: blocks human GPR7 receptor signaling; P48145; GPR7-expressing cells, fluorescence antagonist assay; inhibition, % at 4.4 µM; actives 1.1% (n = 290,000); in the data active = inhibition above about 16%, passing the limit was not always enough;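 also: cells stimulated with the agonist NPW; 0% = agonist with vehicle and 100% = vehicle without agonist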
Target sequence (P48145 whole entry, looked up): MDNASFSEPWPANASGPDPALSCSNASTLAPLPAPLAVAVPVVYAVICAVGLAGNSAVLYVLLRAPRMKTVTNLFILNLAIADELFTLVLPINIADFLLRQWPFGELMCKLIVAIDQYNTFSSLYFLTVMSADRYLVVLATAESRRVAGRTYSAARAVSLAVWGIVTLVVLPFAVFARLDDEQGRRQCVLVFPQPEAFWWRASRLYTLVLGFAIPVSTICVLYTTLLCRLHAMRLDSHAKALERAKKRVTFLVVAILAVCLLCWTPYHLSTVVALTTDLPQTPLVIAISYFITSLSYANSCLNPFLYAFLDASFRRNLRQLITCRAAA
CRFR2-BP ag: agonists of human CRF-binding protein/CRF-R2 receptor complex; activation, % at 13.2 µM; HEK293 CRF-R2/CRF-BP, calcium dye fluorescence (FLIPR); percent of saturating CRF peptide response; actives 0.46% (n = 350,000); AID 588473;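 active = activation of at least 50%, plus an integration ratio under a set limit after plate pattern correction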;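 also: plate controls were neutral control wells without compound for no effect and CRF at EC100 for full effect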
zfTRPN1 agonist: agonists of zebrafish TRPN1 channel | HEK293 zebrafish TRPN1-YFP, Fluo-8 calcium fluorescence; 100% = response to 87 µM carbachol | activation, % at 3 µM | actives 0.18% (n = 220,000);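 active = activation above its plate's cutoff, the mean activation of test wells on that plate plus 3 SD, cut at about 19% in these data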;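 also: 0% = DMSO alone and 100% = 87 µM carbachol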
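Control set: carbachol 87 µM as high control, DMSO as low control; system: HEK293 stable line with zebrafish TRPN1-YFP; read-out: % activation versus carbachol response; detection: intracellular calcium fluorescence with Fluo-8; doses: single test compound dose, 3 µM nominal, 0.3% DMSO; schedule: dye 1 h 37 °C plus 30 min RT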
The depositor's hits bear a star; x = no result given.

SMILES | TRPML3 agonist | CRFBP-R2 block | GPR7 antagonist | CRFR2-BP ag | zfTRPN1 agonist
COc1cc2c(cc1OC)C(c1c(Cl)cccc1Cl)NC(=O)C2 (configuration not stated) | x | 0.0 | -6.0 | 52.1* | x
Cc1ccc(NC2CCCCC2NS(=O)(=O)c2ccccc2)c(C)c1 (configuration not stated) | x | -2.2 | -23.2 | -1.1 | x
COc1cc(/C=C2\CCC(C)C3=C(c4cc(OC)c(OC)c(OC)c4)C(C#N)=C(N)OC32)cc(OC)c1OC (configuration not stated) | x | -62.9 | x | 63.1* | x
CCN(CC)CCOC(=O)C(Cc1ccco1)Cc1cccc2ccccc12 (configuration not stated) | x | 52.4* | x | -0.9 | x
O=[N+]([O-])c1ccc(-c2ccc(/C=N/Nc3nc(N4CCCCC4)nc(N4CCCCC4)n3)o2)cc1 | 0.3 | -113.5 | 0.1 | 68.9* | 2.3
O=C(N/N=C(\CC(=O)c1cccs1)C(F)(F)F)c1ccncc1 | 0.6 | -1.9 | -13.3 | 0.0 | -0.7
CC(C)(C)C(=O)NC(=S)NCCc1ccccc1 | -1.5 | 51.4* | 1.5 | -0.3 | -1.6
COC(=O)C1=NN(C(=O)c2cccc(Cl)c2)C(O)(C(C)(C)C)C1 (configuration not stated) | 0.2 | 36.7 | -10.6 | 88.5* | 1.7
c1cc2c3c(cccc3c1)C(N1CCCCCC1)=N2 | -0.3 | 20.3 | 32.3* | 8.7 | -0.1
O=C(NC1CCCCCC1)C(=S)N1CCOCC1 | 0.1 | -17.0 | 1.9 | -2.1 | 2.0
O=C(COC(=O)COc1cccc(F)c1)Nc1nc2ccccc2s1 | x | 0.1 | x | 0.1 | x
COc1cc(C(=O)COC(=O)c2cccs2)cc(OC)c1OC | x | -5.2 | x | 0.8 | x
Cc1ccc(C(=O)N/N=C(/CC(=O)c2cccs2)C(F)(F)F)cc1 | 0.7 | 79.5* | -12.1 | 20.1 | 2.3
CN(CC1CCOCC1)C(=O)CC1C(=O)NCCN1Cc1ccc(Cl)c(F)c1 (configuration not stated) | 0.8 | 79.4* | -0.2 | 0.8 | 0.9
N#CC1C(=O)c2ccccc2C1c1ccccc1 (configuration not stated) | x | 21.2 | x | 13.7 | x
Cc1cnc(NC(=O)c2cc(-c3ccccc3)nn2-c2ccccc2)s1 | x | -2.5 | x | 0.3 | x
C=CCC(=O)N1CCC(n2nccc2NC(=O)CCOc2ccccc2)CC1 | x | 1.5 | 10.1 | -0.3 | x
Cc1ccc(C(=O)NC2CC(C)(C)NC(C)(C)C2)cc1S(=O)(=O)N1CCOCC1 | x | -5.9 | x | 0.4 | x
Cc1nnc(SCC(=O)c2c(N)n(C3CC3)c(=O)[nH]c2=O)n1C | x | 6.1 | x | 3.2 | x
CCc1cccc2c(C(=O)C(NC(C)CC)c3ccccc3)c[nH]c12 (configuration not stated) | x | -6.1 | 10.8 | 1.3 | x
CCOC(=O)C1(CCOc2ccccc2)CCN(C(=O)CCSC)CC1 | x | -1.9 | 1.1 | -0.2 | x
O=C(C[n+]1ccc(/C=N/O)cc1)NC(=O)Nc1ccccc1 | x | 3.0 | x | 0.6 | x
Cc1cccc(CCN2CCN=C2N(C)C)c1 | x | -10.5 | x | 9.1 | x
CC(C)CN(C(=O)Cn1ccccc1=O)C1CCS(=O)(=O)C1 (configuration not stated) | x | -2.5 | x | 0.1 | x
CC(C)OCc1c(C(=O)OC/C(O)=C(\C#N)c2nc3ccccc3[nH]2)oc2ccccc12 | 1.4 | 62.3* | -6.6 | 3.6 | 0.4
SMILES | TRPML3 agonist | CRFBP-R2 block | GPR7 antagonist | CRFR2-BP ag | zfTRPN1 agonist
Cc1cc(Br)c(NC(=O)COC(=O)c2ccc[n+]([O-])c2)c(Br)c1 | x | -22.3 | x | 0.2 | x
Cc1ccc(S(=O)(=O)N(CC(=O)Nc2ccccc2C(=O)O)c2cccc(Cl)c2C)cc1 | 0.6 | 50.3* | -15.0 | 2.0 | -0.7
COc1ccc(NC(=O)c2ccc3c(c2)OCO3)cc1 | x | 2.5 | 5.2 | -0.1 | x
Cc1c(NC(=O)c2cccc(NC(=O)Cc3ccccc3Cl)c2)c(=O)n(-c2ccccc2)n1C | x | 24.0 | x | 2.9 | x
COc1ccc(C(=O)Nc2cc(Cl)ccc2OC(=O)c2ccc(OC)cc2)cc1 | 0.1 | -3.0 | 0.5 | 0.4 | -0.2
Cc1ccc(NC(=O)c2ccccc2NS(=O)(=O)c2ccc(F)cc2)cc1S(=O)(=O)N1CCCCC1 | 3.2 | 98.2* | -10.9 | 46.4 | 6.1
CCN1CCN(CCNC(=O)c2cn(Cc3ccccc3F)nn2)CC1 | -0.5 | -0.7 | -11.2 | -1.7 | 27.6*
O=C(COc1cccc2c1CCN(Cc1ccc(Br)cc1)C2=O)NCc1ccco1 | -0.7 | 63.5* | -3.9 | -1.3 | -0.7
COCCN1CCC(CO)C1 (configuration not stated) | x | 62.4* | x | 2.1 | x
COC(=O)c1ccc(NC(=O)Nc2ccc(F)cc2)cc1 | 10.6 | 12.3 | 8.0 | 13.8 | 11.3
CCc1noc(C)c1C(=O)N(CC)CC(=O)NCc1ccc(F)cc1 | x | 6.4 | x | 0.8 | x
O=C1c2cccc(OCC(=O)N3CCCc4ccccc43)c2CCN1Cc1ccccc1 | 1.3 | -7.8 | 22.1* | -1.9 | 6.5
CCOc1cc(/C=C2/SC(=S)NC2=O)ccc1OC(=O)c1ccco1 | 0.2 | 68.9* | -0.6 | -2.8 | -0.9
COc1ccc(/C=N/NC(=O)c2ccccc2O)cc1COc1ccccn1 | 0.6 | 7.6 | -16.4 | 0.1 | 0.8
COCCn1c(-c2ccc(Cl)cc2)cnc1SCC(=O)NCc1cccs1 | -1.4 | 21.8 | 19.9* | -3.0 | -2.3
Cc1cc(C)c2nc(N(CCCN(C)C)C(=O)C3=COCCO3)sc2c1 | x | -2.8 | x | 2.8 | x
CCOC(=O)c1c(NC(=O)COC(=O)CCNS(=O)(=O)c2ccccc2)sc(C(=O)N(C)C)c1C | x | -1.3 | x | -1.2 | x
COc1ccc(CNC(=O)[C@H](C)NC(=O)C2CCN(S(=O)(=O)c3ccc(F)cc3)CC2)cc1 | x | 81.8* | -8.7 | -1.2 | x
Cc1ccc(OCC(=O)N(C)CC(=O)NCc2ccco2)c(Br)c1 | x | -10.2 | x | -0.3 | x
ON=C1c2ccccc2-c2ccc(O)cc21 | x | 14.4 | x | -6.5 | x
CCCCN(C)CC(O)Cn1cc(/C=C/C(=O)c2cccs2)c2ccccc21 (configuration not stated) | 3.9 | -93.8 | 7.9 | 33.4 | 5.5
CCN(CC)c1ccc2cc(NC(=O)CCC(=O)O)c(=O)oc2c1 | 1.6 | -79.6 | -3.8 | 88.2* | 3.6
O=C(NC1(C(F)(F)F)NC(=O)N(Cc2ccccc2)C1=O)c1cccs1 (configuration not stated) | 0.4 | -8.4 | -2.9 | 1.7 | 0.2
COc1ccc(CCc2ccc3ccccc3n2)cc1 | x | 15.5 | x | -1.0 | x
CCN(CC)c1ccc2cc(-c3nnc(-c4ccncc4)o3)c(=O)oc2c1 | 27.3* | -402.6 | 41.0* | 336.5* | 47.1*
O=C(CCCSc1ccccc1)Nc1ccc(Cl)c(S(=O)(=O)N2CCOCC2)c1 | x | -8.6 | x | 3.4 | x
Cc1ccc(Sc2ccc(CO)cc2[N+](=O)[O-])cc1 | -0.2 | 50.8* | -11.1 | -0.5 | -1.8
O=c1cc(-c2ccccc2)ss1 | x | 90.2* | x | -2.1 | x
O=C(Cc1cccs1)N(CC1CCCO1)C1(C(=O)NC2CCCC2)CCCCC1 (configuration not stated) | -0.7 | 13.4 | 37.3* | -4.0 | -2.2
O=C(NC1CCCCC1)NS(=O)(=O)c1ccc2c(c1)CCC2 | x | 63.0* | x | -7.9 | x

High-throughput results (PubChem BioAssay)
